Test results from article PMC11718131 (Communications Biology, 2025).
Peptide text beside a SMILES is read from it. * marks the point of attachment. Cbz = O=C(OCc1ccccc1)*

Columns and labels:
[1] = cited from earlier work
[2] = test system: wildtype (WT) CA2; settings: in words; cited from earlier work
[3] = test system: proteasome; GFP-CA2-DRD fusion in Jurkat cells; assay: Proteasome inhibition assay; format: cell-based, human; settings: 10 µM MG132, 4 h without ACZ after 24 h ACZ; versus vehicle
Method in brief: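 Cells then washed with fresh media and split in two: one arm […] 10 µM MG132 for 4 h. GFP expression read by flow cytometry.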

[4] = Huntington's disease; cited from earlier work

Question: Which results are given for `CC(=O)Nc1nnc(S(N)(=O)=O)s1` [ACZ, acetazolamide]?
Answer: total in vivo exposure levels ([1]; FDA-approved and clinically used doses): ~ 100 µM; total concentrations in plasma and other tissues ([1]; approved doses, in words): micromolar range; affinity to CA2 [2]: low nanomolar affinity

Question: Which “decrease in GFP levels after ACZ withdrawal” value [3] does the source give for `CC(C)C[C@@H](C=O)NC(=O)[C@H](CC(C)C)NC(=O)[C@H](CC(C)C)NC(=O)OCc1ccccc1` [MG132] (Cbz-Leu-Leu-Leu-aldehyde) here?
Answer: smaller decrease in GFP levels

Question: With `CC1(C)CC(Oc2ccc(-c3ccc(-c4cn[nH]c4)cc3O)nn2)CC(C)(C)N1` [branaplam] as the molecule, how does the “clinical trial outcome” value [4] read?
Answer: halted because of drug-related side effects
